In the library only some 2.3% were active in any assay of this set; here they are far more common.
XiGFP reactiv: reactivates the inactive X chromosome in mouse fibroblasts | XiGFP mouse fibroblasts, % GFP-positive cells imaging, 3 d; cells co-treated with 5-aza-dC sensitizer; scaled so ellipticine positive control = 100% | 360,000 tested, 0.055% active | AID 743238 | activation, % at 7.58 µM;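 active = mean normalized replicate activation at least 10% and every replicate at or above 10%; inconclusive = only one of the two criteria met; inactive = mean below 10% and not all replicates reach 10%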;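 note: 0% = median of on-plate neutral control wells and 100% = ellipticine 6 µM median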
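Schedule: 3 d treatment, 15 min room-temperature fixation; system: 68-5-11 XiGFP fibroblast line; buffer or medium: DMEM plus 5-aza-dC sensitizer; control set: ellipticine 6 µM positive control; compound: one concentration, pinned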
TROY NFkB inh: TROY signaling inhibition | AID 1347056 | Q293 LMP1-TROYcd NF-kB luciferase reporter, 4 h | 360,000 tested, 0.98% active | inhibition, % at 10 µM;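 active = compounds whose plate-normalised and pattern-corrected inhibition of the luciferase reporter signal at the single screening dose is 50% or more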
LGR2 inh: inhibitors of bursicon-induced Drosophila LGR2 receptor cAMP signaling; inhibition, % at 9.99 µM; AID 720647; HEK293 LGR2, CRE-luciferase, bursicon-stimulated, 4 h; 380,000 tested, 0.35% active;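 active = drop in luminescence signal, shown as inhibition above about 50% in the replicate tests, limit read from the data, passing the limit was not always enough; inconclusive = probably only some replicates passing the limit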;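 note: agonist challenge used bursicon conditioned medium at about half maximal strength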
FN deposit inh: fibronectin deposition inhibition. 350,000 tested, 0.086% active. inhibition, % at 12.6 µM. AH1F fibroblasts, Alexa488-fibronectin deposition fluorescence, overnight;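 active = mean inhibition across replicates of 30% or more, regardless of how many single replicates reach that level; inconclusive = mean under 30% yet at least half of replicates reach 30%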;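 note: positive control wells lacked labelled fibronectin entirely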
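Assay system: AH1F fibroblast monolayer, labelled fibronectin deposition. Amount: 10000 cells per well. Also added: labelled fibronectin 24 nM. Compound: single-point pinned compound. Incubation: cell attachment 1 h, compound and FN exposure overnight. Detection: fluorescence after three HBSS washes, excitation 485 nm, emission 525 nm. Read-out: inhibition of fibronectin deposition signal.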
EWS-Fli block: EWS/Fli transcriptional activity inhibition. A673 NR0B1-luciferase reporter, viability-normalised. 350,000 tested, 0.67% active. inhibition, % at 12.6 µM. AID 651661;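 active = mean inhibition of at least 50% after viability correction, with every replicate also passing that limit; inconclusive = mean reaches 50% but only one of two replicates passes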;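 note: firefly luciferase signal divided by Alamar Blue viability fluorescence both relative to DMSO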
TWEAK Fn14 block: inhibitors of TWEAK-Fn14 interaction signaling. inhibition, % at 10 µM. TWEAK-stimulated Fn14 reporter cells, luciferase luminescence, 8 h. 360,000 tested, 2% active; in the data active = inhibition above about 50%
* hit, by the source's call; i = inactive; ? = inconclusive; / = no result given; ! = not confirmed by another sample.

SMILES | XiGFP reactiv | TROY NFkB inh | LGR2 inh | FN deposit inh | EWS-Fli block | TWEAK Fn14 block
COc1cccc(N=Nc2ccc3ccccc3c2O)c1 | -0.1 | 58.4* | 15.9 | -11.1 | -24.0 | 74.6*
C/C=C/c1ccc2c(c1)O[C@H](CN(C)C(=O)C1CCC1)[C@H](C)CN([C@H](C)CO)S2(=O)=O | -0.9 | / | 9.3 | / | -2.4 | /
CCOC(=O)/C(=C\Nc1ccccc1C(F)(F)F)Sc1ncc(C(F)(F)F)cc1Cl | / | -8.7 | 8.3 | / | / | 12.3
Cc1ccccc1-c1nc(-c2cccnc2)no1 | / | -37.8 | / | 3.9 | / | -4.5
CN(Cc1ccccc1F)c1ncnc2sccc12 | 0.2 | 20.2 | -1.3 | 5.5 | 2.0 | 51.1*
COCC#Cc1ccc2c(c1)O[C@H](CN(C)C(=O)C1CC1)[C@H](C)CN([C@@H](C)CO)S2(=O)=O | 0.2 | / | 5.7 | -4.0 | -12.2 | /
C[C@H](NC(=O)C[C@@H]1C[C@@H]2c3cc(NS(C)(=O)=O)ccc3O[C@@H]2[C@@H](CO)O1)c1ccccc1 | 0.0 | / | 0.2 | -13.0 | -5.0 | /
CCNc1nc(NCC)n2c(SCC(=O)Nc3cccc(Cl)c3)nnc2n1 | / | -13.8 | / | / | / | -9.6
FC(F)(F)c1cc(C(F)(F)F)c2ccc(N/N=C/c3ccccc3)nc2n1 | / | -9.9 | 2.4 | / | / | -39.1
COC(=O)C(CC#Cc1ccc2c(c1)[C@]1(C(=O)N2)[C@H](c2ccc(O)cc2)N2[C@H](c3ccccc3)[C@H](c3ccccc3)OC(=O)[C@H]2[C@@H]1C(=O)N1CCc2cc(OC)c(OC)cc2C1)C(=O)OC | / | / | / | / | 14.2 | /
COc1cc2c3nnc(-c4ccc(F)cc4)c-3cn(Cc3ccccc3)c2cc1OC | 90.7* | -133.1 | 15.9 | -151.7 | 42.0 | i
CCn1c(/C=C/Nc2ccccc2)[n+](CC)c2cc(Cl)c(Cl)cc21 | 0.2 | 16.9 | 15.5 | -2.7 | 68.8* | -23.9
COc1ccc(OCC(=O)NC(=S)N2CCCc3ccccc32)cc1 | / | 37.1 | -16.0 | / | -57.6 | 55.0*
C[C@@H]1CN([C@@H](C)CO)C(=O)c2cc(-c3cccc(F)c3)cnc2O[C@@H]1CN(C)C(=O)C1CCC1 | 0.3 | / | 6.5 | 3.5 | -5.4 | /
O=C(NC1=NC2CCCCC2N1)c1ccccc1 (stereo unspecified) | / | 43.6 | -4.5 | / | / | 76.3*
C[C@H]1CN([C@@H](C)CO)S(=O)(=O)c2ccc(-c3ccccc3F)cc2O[C@@H]1CN(C)C | -1.2 | / | 0.7 | / | 4.0 | /
CC1=Nc2cc(C(=O)NCC3CCCO3)ccc2Sc2ccc(Br)cc21 (stereo unspecified) | 0.2 | 22.9 | -11.0 | 4.8 | 54.9* | 16.7
Cc1n[nH]c(C)c1CCNC(=O)C1CCC(=O)N(CCc2cccc(F)c2)C1 (stereo unspecified) | 0.1 | -15.8 | -4.1 | -1.8 | 0.8 | 58.0*
COc1cc([C@@H]2[C@H]3CN(C)CC=C3C(C#N)=C(N)C2(C#N)C#N)cc2c1OCO2 | 0.2 | 60.1*! | -2.5 | 3.3 | 3.2 | 63.4*!
COc1ccc(NC(=O)Cc2ccc(Cl)c(Cl)c2)cn1 | -0.2 | -36.0 | 13.6 | / | -0.9 | -0.8
CC(C)c1cccc(C(C)C)c1NC(=O)OC1CCCCC1 | 0.1 | 58.3* | 1.8 | 2.9 | 5.1 | -1.7
COc1ccc(N=Cc2ccccc2O)cc1 | 0.4 | -10.0 | 3.2 | -0.8 | -0.8 | 12.0
O[C@H]1C[C@H](c2ccc(Cl)cc2)N(CC2CCCCC2)C[C@@H]1n1cc(-c2ccc(F)cc2)nn1 | 0.1 | -2.6 | 4.5 | -0.9 | -11.2 | -6.8
CCCC(C(=O)Nc1ccc(C)c(S(=O)(=O)N2CCOCC2)c1)c1ccccc1 (stereo unspecified) | 0.1 | -16.2 | 0.4 | -13.0 | -5.3 | -16.5
C[C@H](CO)N1C[C@H](C)[C@H](CN(C)S(=O)(=O)c2ccc(Cl)cc2)OCc2ccccc2-c2c(n(C)c3ccccc23)C1=O | 0.1 | 24.1 | 38.3 | -0.2 | 9.4 | 61.8*
COc1ccc(O)c(C(=O)c2cnn(-c3ccccc3)c2)c1 | 0.0 | -26.5 | -45.3 | 0.6 | -68.0 | -2.6
COc1ccc(NC(=O)c2ccccn2)cc1 | / | 56.6* | / | / | / | 84.5*
C[C@@H]1CN([C@H](C)CO)C(=O)c2cc(NS(=O)(=O)c3ccc(F)cc3)ccc2O[C@@H]1CN(C)C(=O)Nc1ccc(C(F)(F)F)cc1 | -1.2 | / | -1.0 | / | -2.5 | /
CC1CCN(C(=O)c2cc3c(ccc4ccccc43)o2)CC1 | 0.2 | 41.3 | ? | -3.5 | / | 60.8*
O=C(N/N=C/c1ccccc1)c1n[nH]c2c1CCCC2 | 0.0 | 10.4 | 30.6 | -0.5 | -12.9 | 54.4*
